Results taken from ChEMBL document CHEMBL4130549, “Synthesis and bioactivities study of new antibacterial peptide mimics: The dialkyl cationic amphiphiles” (Eur J Med Chem, 2018).
Active and inactive are the calls of the source. The calls are words filed in the database; no cut-off is given here.

Legend:
Staphylococcus aureus [1] = assay: Bactericidal activity against Staphylococcus aureus ATCC 29213 at 12 ug/ml after 6 hrs by time kill assay; format: functional, organism-based
Method in brief: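 Time-kill: an overnight S. aureus ATCC 29213 culture was diluted 1:10,000 in Mueller-Hinton broth and grown 2 h (early exponential) or 5 h (late exponential) at 37 °C and 225 rpm. Cells were then exposed in tubes under the same conditions. At intervals, aliquots were pelleted, resuspended in PBS, serially diluted tenfold, plated on agar overnight, and counted as CFU/mL. Biological replicates were run.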

Escherichia coli = assay: Ratio of MIC for Escherichia coli ATCC 25922 after 20 serial passages to MIC for Escherichia coli ATCC 25922; format: functional, organism-based
Method in brief: (§1)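 Sub-MIC serial passaging: after an initial broth microdilution MIC, cells grown at MIC/2 were transferred into a new MIC assay after each 24 h incubation, for 20 passages. MIC was plotted against days to follow resistance development. Passaging controls were norfloxacin for S. aureus and colistin for E. coli.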

Staphylococcus aureus [2] = assay: Ratio of MIC for Staphylococcus aureus ATCC 29213 after 20 serial passages to MIC for Staphylococcus aureus ATCC 29213; format: functional; method in brief: as §1

For `CN[C@H](CC(C)C)C(=O)N[C@H]1C(=O)N[C@@H](CC(N)=O)C(=O)N[C@H]2C(=O)N[C@H]3C(=O)N[C@H](C(=O)N[C@H](C(=O)O)c4cc(O)cc(O)c4-c4cc3ccc4O)[C@H](O)c3ccc(c(Cl)c3)Oc3cc2cc(c3O[C@@H]2O[C@H](CO)[C@@H](O)[C@H](O)[C@H]2O[C@H]2C[C@](C)(N)[C@H](O)[C@H](C)O2)Oc2ccc(cc2Cl)[C@H]1O`, the Activity (Staphylococcus aureus [1]) was “inactive”.

COLISTIN gave a Ratio (Escherichia coli) of 32.

Compound `CCn1cc(C(=O)O)c(=O)c2cc(F)c(N3CCNCC3)cc21` [NORFLOXACIN] has a Ratio (Staphylococcus aureus [2]) of 256.
